Article PMC9444296 (Investigative Radiology, 2022)

Experiments:
Excretion in SD rats = assay type: in vivo, rat
Summary of the method: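 Non-GLP study in SD rats given a single IV dose of 0.1 mmol/kg. One group (3/sex) gave urine and feces predose and at 0–4, 4–8, 8–24, 24–48, 48–72, 72–96, 96–120 and 120–144 h. A second group with conscious biliary cannulation gave bile 30 min predose and at 0–1, 1–2, 2–4, 4–6 and 6–8 h. Gd was measured by ICP-MS.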

[1] = tested on: cardiovascular and respiratory system functions; assay: Cardiovascular and respiratory safety pharmacology in conscious beagle dogs; assay type: in vivo, dog; settings: single IV 0.07, 0.21, or 0.70 mmol/kg
Summary of the method: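 GLP study in 9 conscious beagle dogs (4 M, 5 F) given a single IV dose of saline or 0.07, 0.21 or 0.70 mmol/kg, at 3.5 mL/kg. Recorded within 1 h predose and at 0.5, 1, 2, 4 and 24 h: ECG (HR, PR, QRS, QT/QTcF, QRS voltage, STe, rhythm, waveform), systolic/diastolic/mean blood pressure, respiratory frequency and tidal volume.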

[2] = tested on: PC3 human prostate cancer xenografts; assay: Contrast-enhanced MRI of PC3 prostate tumor xenografts in rats; assay type: in vivo, rat; settings: PC3 tumors in rats, 3 T, n = 6
Summary of the method: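 Male rats carried subcutaneous flank xenografts of 4 × 10⁶ PC3 or 8 × 10⁶ LNCaP cells in Matrigel-PBS (1:1) and were imaged once tumours exceeded 100 mm³. Scans used 1 mm slices, 2 averages and a 128 × 128 matrix. The same tumour-bearing rats were reused across agents and doses, with a clinical Gd agent at 0.1 mmol Gd/kg as comparator.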

[3] = Plasma protein binding, dog plasma; assay type: in vitro ADME; settings: 37°C, 3 min, 10 kDa ultrafiltration, Gd by ICP-OES, n = 4
Summary of the method: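 Test compound at 50, 80 or 110 μM was incubated with human, dog or rat plasma (alongside HSA 40 mg/mL and PBS) at 37°C for 3 min. Mixtures were kept overnight and centrifuged to remove insolubles. Gd was measured by ICP-OES, and the binding ratio was taken as bound over total concentration.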

CYP2C8 = CYP2C8 (Homo sapiens, UniProt P10632); assay: CYP2C8 inhibition in human liver microsomes; assay type: in vitro ADME; settings: highest test concentration (100 μM)
[4] = Gd remaining in rat tissues after toxicity study; assay type: in vivo; settings: for Measured Concentration of Gd, Mean: day 29, ICP-MS
Summary of the method: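 Femur, abdominal skin, liver, brain, quadriceps, lung, heart, kidney, spleen, colon and jejunum were collected, and residual Gd was measured by ICP-MS.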

CYP2B6 = settings: human primary hepatocytes, 1, 10, and 100 μM
HRH1 = HRH1 (Homo sapiens, UniProt P35367); assay: SAFETYscan E/IC50 assay, HRH1; assay type: biochemical; settings: concentration range 0.005 to 100 μM
Summary of the method: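 Contract-laboratory in vitro panel of 78 targets, run in agonist and/or antagonist modes under provider SOPs over 0.005 to 100 μM. Panel formats included enzyme fragment complementation, FLIPR-based cellular assays, kinase binding and enzymatic assays.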

[5] = Metabolic pathway study in human liver microsomes; assay type: in vitro ADME; settings: 1 μM, 2 hours
r1 and r2 relaxivity = assay type: physicochemical
Summary of the method: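 For the 1.4 T conditions, test compound was prepared at 0.125, 0.25, 0.5, 1 and 2 mM in HSA (40 mg/mL), water or PBS. T1 and T2 were measured on a benchtop relaxometer at 37°C.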

[6] = rats, single dose 1.39 mmol/kg, day 15, ICP-MS

Chain of HRH1 (P35367 whole entry, the tested form may be a part): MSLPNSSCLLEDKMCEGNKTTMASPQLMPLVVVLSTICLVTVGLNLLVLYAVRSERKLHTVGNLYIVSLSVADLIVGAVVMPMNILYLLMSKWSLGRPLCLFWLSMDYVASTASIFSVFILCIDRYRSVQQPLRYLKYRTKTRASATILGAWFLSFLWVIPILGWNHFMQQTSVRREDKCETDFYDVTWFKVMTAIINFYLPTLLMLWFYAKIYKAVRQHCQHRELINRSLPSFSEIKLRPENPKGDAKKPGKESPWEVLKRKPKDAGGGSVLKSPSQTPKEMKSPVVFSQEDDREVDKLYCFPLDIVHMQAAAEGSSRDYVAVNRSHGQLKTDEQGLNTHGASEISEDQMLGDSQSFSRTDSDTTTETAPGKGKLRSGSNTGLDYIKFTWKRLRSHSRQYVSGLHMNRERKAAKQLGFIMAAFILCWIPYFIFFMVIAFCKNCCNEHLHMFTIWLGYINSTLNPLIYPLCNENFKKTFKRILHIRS
Chain of CYP2C8 (P10632 whole entry): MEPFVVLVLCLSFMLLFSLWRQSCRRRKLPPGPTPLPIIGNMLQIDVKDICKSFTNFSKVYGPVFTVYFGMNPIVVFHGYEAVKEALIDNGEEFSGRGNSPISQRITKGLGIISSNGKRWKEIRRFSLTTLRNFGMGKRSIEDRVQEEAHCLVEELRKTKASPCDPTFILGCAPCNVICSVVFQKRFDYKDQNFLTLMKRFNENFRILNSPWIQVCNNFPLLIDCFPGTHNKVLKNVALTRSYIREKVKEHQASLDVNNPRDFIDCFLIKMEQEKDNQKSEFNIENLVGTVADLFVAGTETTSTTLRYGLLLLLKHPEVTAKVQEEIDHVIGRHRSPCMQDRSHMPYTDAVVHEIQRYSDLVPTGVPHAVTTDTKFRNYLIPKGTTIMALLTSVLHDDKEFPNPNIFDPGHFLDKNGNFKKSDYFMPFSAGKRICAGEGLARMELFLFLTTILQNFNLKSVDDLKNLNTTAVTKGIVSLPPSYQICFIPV

ZD2-N3-Gd(HP-DO3A) [MT218]
total excretion of injected Gd in bile, feces, and urine (Excretion in SD rats; SD rats, 0.1 mmol/kg single IV, within 6 days, ICP-MS): 100.01% ± 10.85% of the injected dose | injected dose excreted in urine (Excretion in SD rats; rats, single dose, within the first 8 hours postinjection): Greater than 80% | effect on ECG, blood pressure and respiratory function parameters [1]: no MT218-related effect | CNR ([2]; 0.02 mmol Gd/kg IV, 10 minutes postinjection): 2.67 ± 1.05 | CNR ([2]; 0.02 mmol Gd/kg IV, 30 minutes postinjection): 1.97 ± 0.67 | CNR ([2]; 0.04 mmol Gd/kg IV, 10 minutes postinjection): 5.94 ± 1.68 | CNR ([2]; 0.04 mmol Gd/kg IV, 30 minutes postinjection): 4.92 ± 0.79 | binding ratio to plasma proteins ([3]; 50 μM): 29.10% | binding ratio to plasma proteins ([3]; 80 μM): 26.91% | binding ratio to plasma proteins ([3]; 110 μM): 48.44% | relative CYP2C8 activity, of the negative controls (CYP2C8): 52.5% | Measured Concentration of Gd, Mean ([4]; Female rat, Bone, 0.15 mmol/kg/d daily IV 2 weeks): 0.19 μg/g Tissue | Measured Concentration of Gd, Mean ([4]; Female rat, Bone, 0.46 mmol/kg/d daily IV 2 weeks): 1.13 μg/g Tissue | Measured Concentration of Gd, Mean ([4]; Female rat, Bone, 1.39 mmol/kg/d daily IV 2 weeks): 4.90 μg/g Tissue | Measured Concentration of Gd, Mean ([4]; Female rat, Brain, 0.15 mmol/kg/d daily IV 2 weeks): BQL | Measured Concentration of Gd, Mean ([4]; Female rat, Brain, 0.46 mmol/kg/d daily IV 2 weeks): 0.03 μg/g Tissue | Measured Concentration of Gd, Mean ([4]; Female rat, Brain, 1.39 mmol/kg/d daily IV 2 weeks): 0.40 μg/g Tissue | Measured Concentration of Gd, Mean ([4]; Female rat, Colon, 0.15 mmol/kg/d daily IV 2 weeks): 0.15 μg/g Tissue | Measured Concentration of Gd, Mean ([4]; Female rat, Colon, 0.46 mmol/kg/d daily IV 2 weeks): 1.02 μg/g Tissue | Measured Concentration of Gd, Mean ([4]; Female rat, Colon, 1.39 mmol/kg/d daily IV 2 weeks): 3.44 μg/g Tissue | Measured Concentration of Gd, Mean ([4]; Female rat, Heart, 0.15 mmol/kg/d daily IV 2 weeks): BQL | Measured Concentration of Gd, Mean ([4]; Female rat, Heart, 0.46 mmol/kg/d daily IV 2 weeks): 3.17 μg/g Tissue | Measured Concentration of Gd, Mean ([4]; Female rat, Heart, 1.39 mmol/kg/d daily IV 2 weeks): 1.85 μg/g Tissue | Measured Concentration of Gd, Mean ([4]; Female rat, Jejunum, 0.15 mmol/kg/d daily IV 2 weeks): 0.23 μg/g Tissue | Measured Concentration of Gd, Mean ([4]; Female rat, Jejunum, 0.46 mmol/kg/d daily IV 2 weeks): 0.73 μg/g Tissue | Measured Concentration of Gd, Mean ([4]; Female rat, Jejunum, 1.39 mmol/kg/d daily IV 2 weeks): 3.26 μg/g Tissue | Measured Concentration of Gd, Mean ([4]; Female rat, Kidney, 0.15 mmol/kg/d daily IV 2 weeks): 26.46 μg/g Tissue | Measured Concentration of Gd, Mean ([4]; Female rat, Kidney, 0.46 mmol/kg/d daily IV 2 weeks): 100.81 μg/g Tissue | Measured Concentration of Gd, Mean ([4]; Female rat, Kidney, 1.39 mmol/kg/d daily IV 2 weeks): 346.00 μg/g Tissue | Measured Concentration of Gd, Mean ([4]; Female rat, Liver, 0.15 mmol/kg/d daily IV 2 weeks): 0.31 μg/g Tissue | Measured Concentration of Gd, Mean ([4]; Female rat, Liver, 0.46 mmol/kg/d daily IV 2 weeks): 1.03 μg/g Tissue | Measured Concentration of Gd, Mean ([4]; Female rat, Liver, 1.39 mmol/kg/d daily IV 2 weeks): 4.11 μg/g Tissue | Measured Concentration of Gd, Mean ([4]; Female rat, Lung, 0.15 mmol/kg/d daily IV 2 weeks): 0.20 μg/g Tissue | Measured Concentration of Gd, Mean ([4]; Female rat, Lung, 0.46 mmol/kg/d daily IV 2 weeks): 1.27 μg/g Tissue | Measured Concentration of Gd, Mean ([4]; Female rat, Lung, 1.39 mmol/kg/d daily IV 2 weeks): 3.86 μg/g Tissue | Measured Concentration of Gd, Mean ([4]; Female rat, Muscle, 0.15 mmol/kg/d daily IV 2 weeks): 0.03 μg/g Tissue | Measured Concentration of Gd, Mean ([4]; Female rat, Muscle, 0.46 mmol/kg/d daily IV 2 weeks): 0.21 μg/g Tissue | Measured Concentration of Gd, Mean ([4]; Female rat, Muscle, 1.39 mmol/kg/d daily IV 2 weeks): 1.27 μg/g Tissue | Measured Concentration of Gd, Mean ([4]; Female rat, Skin, 0.15 mmol/kg/d daily IV 2 weeks): 0.14 μg/g Tissue | Measured Concentration of Gd, Mean ([4]; Female rat, Skin, 0.46 mmol/kg/d daily IV 2 weeks): 1.26 μg/g Tissue | Measured Concentration of Gd, Mean ([4]; Female rat, Skin, 1.39 mmol/kg/d daily IV 2 weeks): 4.56 μg/g Tissue | Measured Concentration of Gd, Mean ([4]; Female rat, Spleen, 0.15 mmol/kg/d daily IV 2 weeks): 0.32 μg/g Tissue | Measured Concentration of Gd, Mean ([4]; Female rat, Spleen, 0.46 mmol/kg/d daily IV 2 weeks): 1.41 μg/g Tissue | Measured Concentration of Gd, Mean ([4]; Female rat, Spleen, 1.39 mmol/kg/d daily IV 2 weeks): 4.69 μg/g Tissue | Measured Concentration of Gd, Mean ([4]; Male rat, Bone, 0.15 mmol/kg/d daily IV 2 weeks): 0.28 μg/g Tissue | Measured Concentration of Gd, Mean ([4]; Male rat, Bone, 0.46 mmol/kg/d daily IV 2 weeks): 0.70 μg/g Tissue | Measured Concentration of Gd, Mean ([4]; Male rat, Bone, 1.39 mmol/kg/d daily IV 2 weeks): 5.85 μg/g Tissue | Measured Concentration of Gd, Mean ([4]; Male rat, Brain, 0.15 mmol/kg/d daily IV 2 weeks): BQL | Measured Concentration of Gd, Mean ([4]; Male rat, Brain, 0.46 mmol/kg/d daily IV 2 weeks): 0.07 μg/g Tissue | Measured Concentration of Gd, Mean ([4]; Male rat, Colon, 0.15 mmol/kg/d daily IV 2 weeks): 0.18 μg/g Tissue | Measured Concentration of Gd, Mean ([4]; Male rat, Colon, 0.46 mmol/kg/d daily IV 2 weeks): 0.79 μg/g Tissue | Measured Concentration of Gd, Mean ([4]; Male rat, Colon, 1.39 mmol/kg/d daily IV 2 weeks): 3.92 μg/g Tissue | Measured Concentration of Gd, Mean ([4]; Male rat, Heart, 0.15 mmol/kg/d daily IV 2 weeks): 0.14 μg/g Tissue | Measured Concentration of Gd, Mean ([4]; Male rat, Heart, 0.46 mmol/kg/d daily IV 2 weeks): 1.72 μg/g Tissue | Measured Concentration of Gd, Mean ([4]; Male rat, Heart, 1.39 mmol/kg/d daily IV 2 weeks): 2.56 μg/g Tissue | Measured Concentration of Gd, Mean ([4]; Male rat, Jejunum, 0.15 mmol/kg/d daily IV 2 weeks): 0.17 μg/g Tissue | Measured Concentration of Gd, Mean ([4]; Male rat, Jejunum, 0.46 mmol/kg/d daily IV 2 weeks): 0.73 μg/g Tissue | Measured Concentration of Gd, Mean ([4]; Male rat, Jejunum, 1.39 mmol/kg/d daily IV 2 weeks): 3.72 μg/g Tissue | Measured Concentration of Gd, Mean ([4]; Male rat, Kidney, 0.15 mmol/kg/d daily IV 2 weeks): 15.15 μg/g Tissue | Measured Concentration of Gd, Mean ([4]; Male rat, Kidney, 0.46 mmol/kg/d daily IV 2 weeks): 70.70 μg/g Tissue | Measured Concentration of Gd, Mean ([4]; Male rat, Kidney, 1.39 mmol/kg/d daily IV 2 weeks): 519.85 μg/g Tissue | Measured Concentration of Gd, Mean ([4]; Male rat, Liver, 0.15 mmol/kg/d daily IV 2 weeks): 0.22 μg/g Tissue | Measured Concentration of Gd, Mean ([4]; Male rat, Liver, 0.46 mmol/kg/d daily IV 2 weeks): 1.96 μg/g Tissue | Measured Concentration of Gd, Mean ([4]; Male rat, Liver, 1.39 mmol/kg/d daily IV 2 weeks): 4.85 μg/g Tissue | Measured Concentration of Gd, Mean ([4]; Male rat, Lung, 0.15 mmol/kg/d daily IV 2 weeks): BQL | Measured Concentration of Gd, Mean ([4]; Male rat, Lung, 0.46 mmol/kg/d daily IV 2 weeks): 1.33 μg/g Tissue | Measured Concentration of Gd, Mean ([4]; Male rat, Lung, 1.39 mmol/kg/d daily IV 2 weeks): 4.83 μg/g Tissue | Measured Concentration of Gd, Mean ([4]; Male rat, Muscle, 0.15 mmol/kg/d daily IV 2 weeks): BQL | Measured Concentration of Gd, Mean ([4]; Male rat, Muscle, 0.46 mmol/kg/d daily IV 2 weeks): 0.22 μg/g Tissue | Measured Concentration of Gd, Mean ([4]; Male rat, Muscle, 1.39 mmol/kg/d daily IV 2 weeks): 1.15 μg/g Tissue | Measured Concentration of Gd, Mean ([4]; Male rat, Skin, 0.15 mmol/kg/d daily IV 2 weeks): 0.13 μg/g Tissue | Measured Concentration of Gd, Mean ([4]; Male rat, Skin, 0.46 mmol/kg/d daily IV 2 weeks): 0.95 μg/g Tissue | Measured Concentration of Gd, Mean ([4]; Male rat, Skin, 1.39 mmol/kg/d daily IV 2 weeks): 2.31 μg/g Tissue | Measured Concentration of Gd, Mean ([4]; Male rat, Spleen, 0.15 mmol/kg/d daily IV 2 weeks): 0.37 μg/g Tissue | Measured Concentration of Gd, Mean ([4]; Male rat, Spleen, 0.46 mmol/kg/d daily IV 2 weeks): 1.12 μg/g Tissue | Measured Concentration of Gd, Mean ([4]; Male rat, Spleen, 1.39 mmol/kg/d daily IV 2 weeks): 6.04 μg/g Tissue | Gd concentration in other tissues relative to the kidney concentration [4, 6]: < 1/20 | Gd in the brain and muscles [4, 6]: not detected | induction of mRNA expression of CYP2B6 (CYP2B6): did not induce | induction on enzyme activity of CYP2B6 (CYP2B6): no induction | inhibition rate (HRH1): 17.77% | MT218 remaining ([5]; CYP1A2 group): 105% | MT218 remaining ([5]; CYP2B6 group): 117% | MT218 remaining ([5]; CYP2C8 group): 101% | MT218 remaining ([5]; CYP2C9 group): 98.8% | MT218 remaining ([5]; CYP2C19 group): 105% | MT218 remaining ([5]; CYP2D6 group): 109% | MT218 remaining ([5]; CYP3A4 group): 99.1% | r1 Relaxivity (r1 and r2 relaxivity; 1.4 T, HSA aqueous solution (40 mg/mL), 37°C): 6.54 mM⁻¹ s⁻¹ | r1 Relaxivity (r1 and r2 relaxivity; 1.4 T, PBS, 37°C): 6.58 mM⁻¹ s⁻¹ | r1 Relaxivity (r1 and r2 relaxivity; 3.0 T, H2O, MRS 3000 scanner): 6.25 (H2O) mM^−1 s^−1 | r1 Relaxivity (r1 and r2 relaxivity; 3.0 T, PBS): 6.16 mM⁻¹ s⁻¹
